Laboratory results published in ChEMBL document CHEMBL3102784, “Salicylanilide diethyl phosphates: synthesis, antimicrobial activity and cytotoxicity” (Bioorg Med Chem, 2014).
≈ marks a conversion by molar mass, not a printed value. Calls of active or inactive are those of the source. The calls are words filed in the database; no cut-off is given here.

How the values were obtained:
HepG2 = experiment: Cytotoxicity against human HepG2 cells after 24 hrs by CellTiter assay; type: cell-based; details: HepG2, 24 h
Procedure, shortened: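 HepG2 cells (passage 27–33) in MEM with 10% FBS, L-glutamine and NEAA, seeded at 1×10^4 per well. Treated next day with compounds at 0.1–100 µM (or 0.1–25 µmol/L), triplicates, <1% DMSO, for 24 h at 37 °C, 5% CO2. MTS reagent added for 2 h, absorbance read at 490 nm. IC50 taken against untreated (100%) and 10% DMSO (0%) controls.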

Mycobacterium avium [1] = experiment: Antimycobacterial activity against isoniazid, rifampicin, ethambutol and ofloxacin-resistant Mycobacterium avium My 330/88 after 21 days; type: functional; details: My 330/88, 504 h
Procedure, shortened: (§1)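 Micromethod MIC in Šula's semisynthetic medium at 37 °C. Compounds added in DMSO at 1000 down to 0.032 µmol/L. Isoniazid standard in sterile water at 0.5–250 µmol/L. Inocula: H37Rv 10^3, M. avium 10^5, M. kansasii 10^4. Read at 14 and 21 d, plus 7 d for M. kansasii.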

Trichosporon asahii [2] = experiment: Antifungal activity against Trichosporon asahii 1188 after 48 hrs by broth microdilution method; type: functional; details: Trichosporon asahii, 1188, 48 h
Procedure, shortened: (§2)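 Broth microdilution in RPMI 1640 with glutamine, fluconazole as reference. For yeasts, MIC is ≥80% growth reduction (IC80) versus control. For filamentous fungi, the value is expressed as IC50. Readings at 24 and 48 h.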

Candida albicans [3] = experiment: Antifungal activity against Candida albicans ATCC 44859 after 24 hrs by broth microdilution method; type: functional; details: ATCC 44859, 24 h; procedure, shortened: as §2
Pichia kudriavzevii [4] = experiment: Antifungal activity against Candida krusei E28 after 48 hrs by broth microdilution method; type: functional; details: E28, 48 h; procedure, shortened: as §2
Mycobacterium kansasii [5] = experiment: Antimycobacterial activity against Mycobacterium kansasii My 235/80 after 7 days; type: functional; details: My 235/80, 168 h; procedure, shortened: as §1
Mycobacterium kansasii [6] = experiment: Antimycobacterial activity against Mycobacterium kansasii My 235/80 after 21 days; type: functional; details: My 235/80, 504 h; procedure, shortened: as §1
Lichtheimia corymbifera [7] = experiment: Antifungal activity against Absidia corymbifera 272 after 48 hrs by broth microdilution method; type: functional; details: Lichtheimia corymbifera, 272, 48 h; procedure, shortened: as §2
Staphylococcus aureus [8] = experiment: Antibacterial activity against methicillin-resistant Staphylococcus aureus H 5996/08 after 48 hrs by broth microdilution method; type: functional; details: H 5996/08, 48 h
Procedure, shortened: (§3)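 Broth microdilution in Mueller–Hinton broth, compounds dissolved in DMSO, tested over a dilution series from 500 downward. MIC taken as ≥95% growth reduction (IC95) versus drug-free control. Benzylpenicillin comparator. Readings at 24 and 48 h.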

[9] = test system: Trichophyton mentagrophytes; experiment: Antifungal activity against Trichophyton mentagrophytes 445 after 72 hrs by broth microdilution method; type: functional; details: Trichophyton mentagrophytes, 445, 72 h
Procedure, shortened: (§4)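 Filamentous dermatophyte tested by broth microdilution in RPMI 1640 with glutamine, fluconazole as reference. Value expressed as IC50 relative to growth control. Read at 72 and 120 h.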

Pseudomonas aeruginosa = experiment: Antibacterial activity against Pseudomonas aeruginosa CCM 1961 at 500 micromol/L after 24 to 48 hrs by broth microdilution method; type: functional, organism-based; procedure, shortened: as §3
Aspergillus fumigatus [10] = experiment: Antifungal activity against Aspergillus fumigatus 231 after 48 hrs by broth microdilution method; type: functional; details: Aspergillus fumigatus, 231, 48 h; procedure, shortened: as §2
Mycobacterium avium [11] = experiment: Antimycobacterial activity against isoniazid, rifampicin, ethambutol and ofloxacin-resistant Mycobacterium avium My 330/88 after 14 days; type: functional; details: My 330/88, 336 h; procedure, shortened: as §1
Staphylococcus aureus [12] = experiment: Antibacterial activity against methicillin-resistant Staphylococcus aureus H 5996/08 after 24 hrs by broth microdilution method; type: functional; details: H 5996/08, 24 h; procedure, shortened: as §3
Klebsiella pneumoniae [13] = experiment: Antibacterial activity against ESBL-positive Klebsiella pneumoniae J 14368/08 at 500 micromol/L after 24 to 48 hrs by broth microdilution method; type: functional, organism-based; procedure, shortened: as §3
Mycobacterium kansasii [14] = experiment: Antimycobacterial activity against Mycobacterium kansasii 6509/96 after 21 days; type: functional; details: 6509/96, 504 h; procedure, shortened: as §1
Klebsiella pneumoniae [15] = experiment: Antibacterial activity against Klebsiella pneumoniae D 11750/08 at 500 micromol/L after 24 to 48 hrs by broth microdilution method; type: functional, organism-based; procedure, shortened: as §3
Lichtheimia corymbifera [16] = experiment: Antifungal activity against Absidia corymbifera 272 after 24 hrs by broth microdilution method; type: functional; details: Lichtheimia corymbifera, 272, 24 h; procedure, shortened: as §2
[17] = test system: Staphylococcus epidermidis; experiment: Antibacterial activity against Staphylococcus epidermidis H 6966/08 after 24 hrs by broth microdilution method; type: functional; details: H 6966/08, 24 h; procedure, shortened: as §3
Enterococcus sp. = experiment: Antibacterial activity against Enterococcus sp. J 14365/08 at 500 micromol/L after 24 to 48 hrs by broth microdilution method; type: functional, organism-based; procedure, shortened: as §3
Nakaseomyces glabratus = experiment: Antifungal activity against Candida glabrata 20/I at 500 micromol/L after 24 to 48 hrs by broth microdilution method; type: functional, organism-based; procedure, shortened: as §2
Trichosporon asahii [18] = experiment: Antifungal activity against Trichosporon asahii 1188 after 24 hrs by broth microdilution method; type: functional; details: Trichosporon asahii, 1188, 24 h; procedure, shortened: as §2
Staphylococcus aureus [19] = experiment: Antibacterial activity against Staphylococcus aureus CCM 4516/08 after 48 hrs by broth microdilution method; type: functional; details: CCM 4516/08, 48 h; procedure, shortened: as §3
[20] = test system: Staphylococcus epidermidis; experiment: Antibacterial activity against Staphylococcus epidermidis H 6966/08 after 48 hrs by broth microdilution method; type: functional; details: H 6966/08, 48 h; procedure, shortened: as §3
Escherichia coli = experiment: Antibacterial activity against Escherichia coli CCM 4517 at 500 micromol/L after 24 to 48 hrs by broth microdilution method; type: functional, organism-based; procedure, shortened: as §3
[21] = test system: Trichophyton mentagrophytes; experiment: Antifungal activity against Trichophyton mentagrophytes 445 after 120 hrs by broth microdilution method; type: functional; details: Trichophyton mentagrophytes, 445, 120 h; procedure, shortened: as §4
Aspergillus fumigatus [22] = experiment: Antifungal activity against Aspergillus fumigatus 231 after 24 hrs by broth microdilution method; type: functional; details: Aspergillus fumigatus, 231, 24 h; procedure, shortened: as §2
[23] = test system: Mycobacterium tuberculosis; experiment: Antimycobacterial activity against Mycobacterium tuberculosis H37Rv My 331/88 after 21 days; type: functional; details: H37Rv My 331/88, 504 h; procedure, shortened: as §1
Candida tropicalis = experiment: Antifungal activity against Candida tropicalis 156 at 500 micromol/L after 24 to 48 hrs by broth microdilution method; type: functional, organism-based; procedure, shortened: as §2
[24] = test system: Mycobacterium tuberculosis; experiment: Antimycobacterial activity against Mycobacterium tuberculosis H37Rv My 331/88 after 14 days; type: functional; details: H37Rv My 331/88, 336 h; procedure, shortened: as §1
Staphylococcus aureus [25] = experiment: Antibacterial activity against Staphylococcus aureus CCM 4516/08 after 24 hrs by broth microdilution method; type: functional; details: CCM 4516/08, 24 h; procedure, shortened: as §3
Pichia kudriavzevii [26] = experiment: Antifungal activity against Candida krusei E28 after 24 hrs by broth microdilution method; type: functional; details: E28, 24 h; procedure, shortened: as §2
Mycobacterium kansasii [27] = experiment: Antimycobacterial activity against Mycobacterium kansasii 6509/96 after 14 days; type: functional; details: 6509/96, 336 h; procedure, shortened: as §1
Mycobacterium kansasii [28] = experiment: Antimycobacterial activity against Mycobacterium kansasii My 235/80 after 14 days; type: functional; details: My 235/80, 336 h; procedure, shortened: as §1
Candida albicans [29] = experiment: Antifungal activity against Candida albicans ATCC 44859 after 48 hrs by broth microdilution method; type: functional; details: ATCC 44859, 48 h; procedure, shortened: as §2
Mycobacterium kansasii [30] = experiment: Antimycobacterial activity against Mycobacterium kansasii 6509/96 after 7 days; type: functional; details: 6509/96, 168 h; procedure, shortened: as §1

SMILES: CCOP(=O)(OCC)Oc1ccc(Br)cc1C(=O)Nc1ccc(C(F)(F)F)cc1
- IC50 (HepG2): 1840 nM
- MIC (Mycobacterium avium [1]): 8 µM (≈ 3.97 µg/mL)
- MIC80 (Trichosporon asahii [2]): > 500 µM
- MIC80 (Candida albicans [3]): > 500 µM
- MIC80 (Pichia kudriavzevii [4]): > 500 µM
- MIC (Mycobacterium kansasii [5]): 1 µM (≈ 0.496 µg/mL)
- MIC (Mycobacterium kansasii [6]): 2 µM (≈ 0.992 µg/mL)
- MIC50 (Lichtheimia corymbifera [7]): > 500 µM
- MIC95 (Staphylococcus aureus [8]): 15.6 µM (≈ 7.75 µg/mL)
- MIC50 [9]: 250 µM (≈ 124 µg/mL)
- Activity (Pseudomonas aeruginosa): inactive
- MIC50 (Aspergillus fumigatus [10]): > 500 µM
- MIC (Mycobacterium avium [11]): 8 µM (≈ 3.97 µg/mL)
- MIC95 (Staphylococcus aureus [12]): 15.6 µM (≈ 7.75 µg/mL)
- Activity (Klebsiella pneumoniae [13]): inactive
- MIC (Mycobacterium kansasii [14]): 2 µM (≈ 0.992 µg/mL)
- Activity (Klebsiella pneumoniae [15]): inactive
- MIC50 (Lichtheimia corymbifera [16]): > 500 µM
- MIC95 [17]: 7.81 µM (≈ 3.88 µg/mL)
- Activity (Enterococcus sp.): inactive
- Activity (Nakaseomyces glabratus): inactive
- MIC80 (Trichosporon asahii [18]): > 500 µM
- MIC95 (Staphylococcus aureus [19]): 31.2 µM (≈ 15.5 µg/mL)
- MIC95 [20]: 15.6 µM (≈ 7.75 µg/mL)
- Activity (Escherichia coli): inactive
- MIC50 [21]: 250 µM (≈ 124 µg/mL)
- MIC50 (Aspergillus fumigatus [22]): > 500 µM
- MIC [23]: 1 µM (≈ 0.496 µg/mL)
- Activity (Candida tropicalis): inactive
- MIC [24]: 1 µM (≈ 0.496 µg/mL)
- MIC95 (Staphylococcus aureus [25]): 15.6 µM (≈ 7.75 µg/mL)
- MIC80 (Pichia kudriavzevii [26]): > 500 µM
- MIC (Mycobacterium kansasii [27]): 2 µM (≈ 0.992 µg/mL)
- MIC (Mycobacterium kansasii [28]): 2 µM (≈ 0.992 µg/mL)
- MIC80 (Candida albicans [29]): > 500 µM
- MIC (Mycobacterium kansasii [30]): 2 µM (≈ 0.992 µg/mL)

SMILES: OC(Cn1cncn1)(Cn1cncn1)c1ccc(F)cc1F [FLUCONAZOLE]
- MIC80 (Trichosporon asahii [2]): 9 µM (≈ 2.76 µg/mL)
- MIC80 (Candida albicans [3]): 1 µM (≈ 0.306 µg/mL)
- MIC80 (Pichia kudriavzevii [4]): > 50 µM
- MIC50 (Lichtheimia corymbifera [7]): > 50 µM
- MIC50 [9]: 17 µM (≈ 5.21 µg/mL)
- MIC50 (Aspergillus fumigatus [10]): > 50 µM
- MIC50 (Lichtheimia corymbifera [16]): > 50 µM
- MIC80 (Trichosporon asahii [18]): 4 µM (≈ 1.23 µg/mL)
- MIC50 [21]: 26 µM (≈ 7.96 µg/mL)
- MIC50 (Aspergillus fumigatus [22]): > 50 µM
- MIC80 (Pichia kudriavzevii [26]): > 50 µM
- MIC80 (Candida albicans [29]): 2 µM (≈ 0.613 µg/mL)

SMILES: NNC(=O)c1ccncc1 [ISONIAZID]
- MIC (Mycobacterium avium [1]): > 250 µM
- MIC (Mycobacterium kansasii [5]): > 250 µM
- MIC (Mycobacterium kansasii [6]): > 250 µM
- MIC (Mycobacterium avium [11]): 250 µM (≈ 34.3 µg/mL)
- MIC (Mycobacterium kansasii [14]): 4 µM (≈ 0.549 µg/mL)
- MIC [23]: 1 µM (≈ 0.137 µg/mL)
- MIC [24]: 0.5 µM (≈ 0.0686 µg/mL)
- MIC (Mycobacterium kansasii [27]): 4 µM (≈ 0.549 µg/mL)
- MIC (Mycobacterium kansasii [28]): > 250 µM
- MIC (Mycobacterium kansasii [30]): 2 µM (≈ 0.274 µg/mL)

SMILES: Nc1ccc(C(=O)O)c(O)c1 [AMINOSALICYLIC ACID]
- MIC (Mycobacterium avium [1]): 125 µM (≈ 19.1 µg/mL)
- MIC (Mycobacterium kansasii [5]): 125 µM (≈ 19.1 µg/mL)
- MIC (Mycobacterium kansasii [6]): > 1000 µM
- MIC (Mycobacterium avium [11]): 32 µM (≈ 4.9 µg/mL)
- MIC (Mycobacterium kansasii [14]): 500 µM (≈ 76.6 µg/mL)
- MIC [23]: 62.5 µM (≈ 9.57 µg/mL)
- MIC [24]: 62.5 µM (≈ 9.57 µg/mL)
- MIC (Mycobacterium kansasii [27]): 125 µM (≈ 19.1 µg/mL)
- MIC (Mycobacterium kansasii [28]): 1000 µM (≈ 153 µg/mL)
- MIC (Mycobacterium kansasii [30]): 32 µM (≈ 4.9 µg/mL)

SMILES: CC1(C)S[C@@H]2[C@H](NC(=O)Cc3ccccc3)C(=O)N2[C@H]1C(=O)O [PENICILLIN G]
- MIC95 (Staphylococcus aureus [8]): 125 µM (≈ 41.8 µg/mL)
- MIC95 (Staphylococcus aureus [12]): 62.5 µM (≈ 20.9 µg/mL)
- MIC95 [17]: 250 µM (≈ 83.6 µg/mL)
- MIC95 (Staphylococcus aureus [19]): 0.98 µM (≈ 0.328 µg/mL)
- MIC95 [20]: 250 µM (≈ 83.6 µg/mL)
- MIC95 (Staphylococcus aureus [25]): 0.98 µM (≈ 0.328 µg/mL)
